Measured values from ChEMBL document CHEMBL1129267, “Aryl 1-but-3-ynyl-4-phenyl-1,2,3,6-tetrahydropyridines as potential antipsychotic agents: synthesis and structure-activity relationships” (J Med Chem, 1996).
pEC50, pKi: −log10 of the molar value.

How the values were obtained:
Mus musculus [1] = assay: (§1) Compound was tested for the inhibition of locomotor activity (LMA)by administering Intraperitoneally in mouse.; format: functional; details: ip
Outline: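 Mice dosed ip, then tested immediately for 1 h in darkened cylindrical photobeam chambers. Percent inhibition of locomotor activity relative to vehicle-treated animals; ED50 derived from three to six doses, n = 6-18 animals/dose.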

Rattus norvegicus [2] = assay: In vivo inhibition of locomotor activity in the rat following p.o. administration.; format: functional; details: po
D(2) dopamine receptor [3] = molecular target: T1, D(2) dopamine receptor (Rattus norvegicus, UniProt P61169); assay: Binding affinity at Dopamine receptor D2 in rat striatal membrane by [3H]spiperone displacement.; format: cell membranes, Striatum
Outline: (§2)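 Rat striatal membranes; [³H]spiperone 0.2 nM final; nonspecific binding defined with (+)-butaclamol 1.0 µM final. Four to six concentrations, each run in triplicate; Ki obtained by nonlinear regression analysis.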

D(2) dopamine receptor [4] = molecular target: T1, D(2) dopamine receptor; assay: Compound was evaluated for their affinity against dopamine receptor D2 by displacing [3H]-spiperone in rat striatal membrane; format: cell membranes, Striatum; outline: as §2
Mus musculus [5] = assay: as §1; format: functional; details: ip; remark: listed apart in the source
Rattus norvegicus [6] = assay: Compound was tested for the inhibition of locomotor activity (LMA)by administering orally in rat; format: functional; details: po
Outline: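 Rats dosed orally 1 h before a 30 min test in darkened cylindrical photobeam chambers. Percent inhibition of locomotor activity relative to vehicle-treated animals; ED50 derived from three to six doses, n = 6-18 animals/dose.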

[7] = molecular target: T2, 5-hydroxytryptamine receptor 1A (Rattus norvegicus, UniProt P19327); assay: (§3) Binding affinity against serotonin 5-hydroxytryptamine 1A receptor using radioligand [3H]8-OH-DPAT binding assay; set-up: species or system Homo sapiens
T2 sequence (P19327 whole entry): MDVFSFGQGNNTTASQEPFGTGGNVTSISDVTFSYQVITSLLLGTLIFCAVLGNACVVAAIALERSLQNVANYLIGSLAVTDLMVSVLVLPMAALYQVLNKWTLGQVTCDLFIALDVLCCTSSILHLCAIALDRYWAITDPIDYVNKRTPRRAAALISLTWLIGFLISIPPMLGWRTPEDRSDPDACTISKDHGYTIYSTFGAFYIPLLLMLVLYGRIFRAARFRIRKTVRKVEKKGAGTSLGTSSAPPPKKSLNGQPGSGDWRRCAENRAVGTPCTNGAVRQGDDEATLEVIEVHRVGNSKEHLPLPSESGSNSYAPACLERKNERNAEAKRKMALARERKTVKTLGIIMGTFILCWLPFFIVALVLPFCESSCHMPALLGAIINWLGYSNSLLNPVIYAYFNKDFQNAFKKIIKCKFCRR
Outline: (§4)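 Rat hippocampal membranes labelled with [³H]-8-OH-DPAT (0.4 nM final); nonspecific binding with 8-OH-DPAT (1 µM).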

[8] = molecular target: T3, Adrenergic receptor alpha-1 (Rattus norvegicus, UniProt P15823+P23944+P43140); assay: Binding affinity against Alpha-1 adrenergic receptor using radioligand [3H]prazosin binding assay.; format: protein assay
T3 sequence (P15823 whole entry): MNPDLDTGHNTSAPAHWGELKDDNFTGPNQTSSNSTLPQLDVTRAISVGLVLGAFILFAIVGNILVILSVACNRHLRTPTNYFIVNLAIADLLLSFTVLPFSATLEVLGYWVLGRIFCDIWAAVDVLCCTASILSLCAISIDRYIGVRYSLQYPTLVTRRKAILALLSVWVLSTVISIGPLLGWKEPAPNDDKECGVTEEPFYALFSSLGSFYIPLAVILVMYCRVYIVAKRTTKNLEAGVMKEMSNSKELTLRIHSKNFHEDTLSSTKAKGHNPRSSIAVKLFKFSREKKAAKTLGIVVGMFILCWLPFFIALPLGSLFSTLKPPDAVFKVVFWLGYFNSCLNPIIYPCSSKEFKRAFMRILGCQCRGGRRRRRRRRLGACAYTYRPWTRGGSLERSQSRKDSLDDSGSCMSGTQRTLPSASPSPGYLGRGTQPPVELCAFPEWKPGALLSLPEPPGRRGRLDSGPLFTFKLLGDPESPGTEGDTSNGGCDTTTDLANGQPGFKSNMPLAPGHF
T3 sequence (P23944 whole entry): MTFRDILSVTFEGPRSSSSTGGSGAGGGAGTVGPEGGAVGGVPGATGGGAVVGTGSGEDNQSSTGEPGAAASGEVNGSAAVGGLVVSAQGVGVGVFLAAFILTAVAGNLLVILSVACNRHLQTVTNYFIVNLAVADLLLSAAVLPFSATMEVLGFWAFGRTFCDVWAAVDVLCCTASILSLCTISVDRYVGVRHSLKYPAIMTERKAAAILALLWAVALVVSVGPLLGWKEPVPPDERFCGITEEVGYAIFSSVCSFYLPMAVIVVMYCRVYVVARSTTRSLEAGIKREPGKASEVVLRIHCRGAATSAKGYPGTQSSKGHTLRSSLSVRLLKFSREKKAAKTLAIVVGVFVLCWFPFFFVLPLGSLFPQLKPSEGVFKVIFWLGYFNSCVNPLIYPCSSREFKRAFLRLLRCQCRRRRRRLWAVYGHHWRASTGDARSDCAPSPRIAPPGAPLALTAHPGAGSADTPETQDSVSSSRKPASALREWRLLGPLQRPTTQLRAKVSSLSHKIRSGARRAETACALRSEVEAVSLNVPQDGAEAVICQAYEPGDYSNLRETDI
T3 sequence (P43140 whole entry): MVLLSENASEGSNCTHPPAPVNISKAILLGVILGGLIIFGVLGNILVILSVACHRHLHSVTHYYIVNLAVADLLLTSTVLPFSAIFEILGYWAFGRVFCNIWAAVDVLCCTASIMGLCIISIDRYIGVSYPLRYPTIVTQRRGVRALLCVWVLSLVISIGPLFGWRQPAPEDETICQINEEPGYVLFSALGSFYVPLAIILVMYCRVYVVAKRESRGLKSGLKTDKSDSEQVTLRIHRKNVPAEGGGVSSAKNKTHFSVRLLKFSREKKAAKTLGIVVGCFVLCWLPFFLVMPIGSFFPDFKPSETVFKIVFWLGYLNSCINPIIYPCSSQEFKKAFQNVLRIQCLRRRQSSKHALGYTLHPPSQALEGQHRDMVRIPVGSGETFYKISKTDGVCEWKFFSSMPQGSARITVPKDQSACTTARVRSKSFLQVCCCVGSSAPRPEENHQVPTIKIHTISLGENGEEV
Outline: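 Inhibition of [³H]prazosin (0.1 nM final) binding in rat cortex membranes; phentolamine (10 µM final) defines nonspecific binding.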

D(2) dopamine receptor [9] = molecular target: T4, D(2) dopamine receptor (Homo sapiens, UniProt P14416); assay: Compound was evaluated […] for Dopamine receptor D2 mitogenesis. [3H]thymidine incorporation in CHO p-5 cells expressing human D2 receptors.; format: organism-based
Outline: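 CHO p-5 cells transfected with human D2L receptor are grown 2 days at 37 °C in medium with 10% calf serum, then rinsed and put in serum-free medium. Compound (in water) is added for 16-17 h, then [³H]thymidine (1 µCi/well) for 4 h. Cells are harvested and counted. Maximal effect is given as % of quinpirole (100%).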

D(2) dopamine receptor [10] = molecular target: T1, D(2) dopamine receptor; assay: Binding affinity against Dopamine receptor D2 in CHO-K1 cells using radioligand [3H]NPA binding assay; format: cell-based
Monkey = assay: Compound was tested for inhibition of conditioned avoidance after administering perorally(po) in squirrel monkeys; format: functional; details: Cebidae, in Saimiri
Rattus norvegicus [11] = assay: Percent decrease of the firing rate of rat substantia nigra DA neurons at a dose of 2.5 mg/kg ip; format: functional; details: route intraperitoneal
Rattus norvegicus [12] = assay: Percent reversal of the increase on DOPA levels in the striatum of GBL-treated rats at a dose of 10 mg/kg ip; format: functional; details: route intraperitoneal
D(2) dopamine receptor [13] = molecular target: T4, D(2) dopamine receptor; assay: […] Dopamine receptor D2 mitogenesis measured as [3H]thymidine incorporation in CHO p-5 cells expressing human D2 receptors
Outline: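 CHO p-5 cells transfected with human D2L are grown 2 days at 37 °C in medium with 10% calf serum, rinsed, and switched to serum-free medium plus compound in water. After 16-17 h, [³H]thymidine (1 µCi/well) is added for 4 h; cells are harvested onto filters and counted.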

D(1A) dopamine receptor [14] = molecular target: T5, D(1A) dopamine receptor (Rattus norvegicus, UniProt P18901); format: cell membranes, Brain, Membrane
D(3) dopamine receptor = D(3) dopamine receptor (Homo sapiens, UniProt P35462); assay: Binding affinity against human Dopamine receptor D3 in CHO-K1 cells using [3H]spiperone as radioligand; format: cell-based
[15] = molecular target: T2, 5-hydroxytryptamine receptor 1A; assay: as §3; outline: as §4
D(4) dopamine receptor = molecular target: T6, D(4) dopamine receptor (Homo sapiens, UniProt P21917); assay: Binding affinity against human Dopamine receptor D4 in CHO-K1 cells using [3H]spiperone as radioligand; format: cell-based
T6 sequence (P21917 whole entry): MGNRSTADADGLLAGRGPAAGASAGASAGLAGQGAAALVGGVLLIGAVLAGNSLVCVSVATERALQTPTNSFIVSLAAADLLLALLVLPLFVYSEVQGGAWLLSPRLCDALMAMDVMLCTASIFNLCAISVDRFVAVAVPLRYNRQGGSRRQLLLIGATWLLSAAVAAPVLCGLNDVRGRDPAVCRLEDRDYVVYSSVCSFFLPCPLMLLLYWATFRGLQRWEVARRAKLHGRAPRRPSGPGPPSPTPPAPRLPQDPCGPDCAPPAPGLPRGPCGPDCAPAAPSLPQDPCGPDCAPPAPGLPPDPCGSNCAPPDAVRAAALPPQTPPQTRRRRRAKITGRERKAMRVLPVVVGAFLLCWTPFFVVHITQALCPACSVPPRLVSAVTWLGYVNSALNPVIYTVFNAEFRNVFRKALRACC
Outline: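 Human D4.2 receptor expressed in CHO K1 cells; [³H]spiperone 0.2 nM final; nonspecific binding defined with haloperidol 1.0 µM final.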

D(1A) dopamine receptor [16] = molecular target: T5, D(1A) dopamine receptor; assay: Binding affinity against dopamine receptor D1 using radioligand ([3H]-SCH 23390) binding assay

D(3) dopamine receptor, sequence (P35462 whole entry): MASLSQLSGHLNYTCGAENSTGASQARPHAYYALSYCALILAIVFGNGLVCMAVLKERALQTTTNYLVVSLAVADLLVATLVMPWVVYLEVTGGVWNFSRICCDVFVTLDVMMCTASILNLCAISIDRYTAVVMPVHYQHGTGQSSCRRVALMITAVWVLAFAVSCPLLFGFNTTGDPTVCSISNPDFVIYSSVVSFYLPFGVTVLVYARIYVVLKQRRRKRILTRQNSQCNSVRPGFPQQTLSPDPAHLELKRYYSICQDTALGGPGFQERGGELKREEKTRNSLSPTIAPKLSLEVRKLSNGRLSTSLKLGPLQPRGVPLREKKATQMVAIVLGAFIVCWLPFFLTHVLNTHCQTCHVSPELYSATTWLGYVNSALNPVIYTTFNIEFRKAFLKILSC
T5 sequence (P18901 whole entry): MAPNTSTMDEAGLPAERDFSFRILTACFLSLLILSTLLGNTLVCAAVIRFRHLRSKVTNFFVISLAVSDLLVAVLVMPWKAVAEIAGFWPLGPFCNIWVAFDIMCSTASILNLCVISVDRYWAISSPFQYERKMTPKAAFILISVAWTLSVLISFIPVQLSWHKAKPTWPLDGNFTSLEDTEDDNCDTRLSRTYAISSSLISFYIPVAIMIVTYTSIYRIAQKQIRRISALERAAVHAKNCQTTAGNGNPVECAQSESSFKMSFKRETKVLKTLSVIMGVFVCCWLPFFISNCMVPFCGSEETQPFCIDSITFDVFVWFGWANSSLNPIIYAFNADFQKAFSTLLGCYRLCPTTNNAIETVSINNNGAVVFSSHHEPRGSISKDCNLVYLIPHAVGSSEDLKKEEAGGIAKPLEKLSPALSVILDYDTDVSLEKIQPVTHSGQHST
T1 sequence (P61169 whole entry): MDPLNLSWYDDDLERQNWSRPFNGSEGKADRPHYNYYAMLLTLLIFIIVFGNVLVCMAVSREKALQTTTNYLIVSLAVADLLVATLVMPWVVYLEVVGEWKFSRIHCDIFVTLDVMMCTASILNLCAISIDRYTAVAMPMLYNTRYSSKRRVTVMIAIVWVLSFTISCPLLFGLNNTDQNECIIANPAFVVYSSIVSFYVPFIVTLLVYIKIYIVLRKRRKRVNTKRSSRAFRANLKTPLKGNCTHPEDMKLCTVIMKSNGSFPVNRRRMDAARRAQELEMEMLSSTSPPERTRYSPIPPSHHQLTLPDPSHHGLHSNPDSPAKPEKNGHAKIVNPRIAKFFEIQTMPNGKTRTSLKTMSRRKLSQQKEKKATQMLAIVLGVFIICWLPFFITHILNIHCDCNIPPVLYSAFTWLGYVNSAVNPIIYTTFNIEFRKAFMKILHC
T4 sequence (P14416 whole entry): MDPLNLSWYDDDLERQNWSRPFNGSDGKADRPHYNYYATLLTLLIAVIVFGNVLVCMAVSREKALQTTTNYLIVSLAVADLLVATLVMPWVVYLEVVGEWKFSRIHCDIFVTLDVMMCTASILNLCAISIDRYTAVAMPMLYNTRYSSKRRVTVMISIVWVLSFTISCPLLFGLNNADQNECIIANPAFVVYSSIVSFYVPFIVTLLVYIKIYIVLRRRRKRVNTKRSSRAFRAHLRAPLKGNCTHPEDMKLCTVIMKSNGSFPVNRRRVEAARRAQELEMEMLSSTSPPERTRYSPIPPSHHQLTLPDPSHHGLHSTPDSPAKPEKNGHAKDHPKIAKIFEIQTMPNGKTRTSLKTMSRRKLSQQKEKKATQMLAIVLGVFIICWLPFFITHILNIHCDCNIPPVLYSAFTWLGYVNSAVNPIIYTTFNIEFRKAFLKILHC

Structure (SMILES)	ED50 (Rattus norvegicus [2]) [mg/kg]	pKi (D(2) dopamine receptor [3])	pKi (D(2) dopamine receptor [4])	ED50 (Mus musculus [5]) [mg/kg]	ED50 (Rattus norvegicus [6]) [mg/kg]	Ki [8] [nM]	pKi (D(2) dopamine receptor [10])	ED50 (Monkey) [mg/kg]	Decrease (Rattus norvegicus [11]) [%]	pKi (D(3) dopamine receptor)	pKi [15]	pKi (D(4) dopamine receptor)	also measured
C(#Cc1cccnc1)CCN1CCN(c2ccccn2)CC1	> 30												ED50 (Mus musculus [1]): 2.2 mg/kg
C(#Cc1cnc2ccccc2c1)CN1CC=C(c2ccccc2)CC1		< 5.00											ED50 (Mus musculus [1]): > 30 mg/kg
C(#Cc1ccccc1)CCN1CC=C(c2ccccc2)CC1			6.55	9.5	20.5								
Nc1cccc(C#CCCN2CC=C(c3ccccc3)CC2)c1			7.06		5.6	107	7.74	9.3	98				pKi [7]: 5.81; Max effect (D(2) dopamine receptor [9]): 75%; ED50 (Mus musculus [1]): 0.68 mg/kg; Decrease (Rattus norvegicus [12]): 42%
C(#Cc1ccc2c(c1)OCCO2)CCN1CC=C(c2ccccc2)CC1	> 30	6.90		2.2									
Nc1ccc(C#CCCN2CC=C(c3ccccc3)CC2)cn1	2.5	7.48		0.06			7.72	2.8	63	8.15	6.20	6.56	pEC50 (D(2) dopamine receptor [13]): 9.30; pKi (D(1A) dopamine receptor [14]): < 5.00
Nc1ccc(C#CCCN2CC=C(c3ccccc3)CC2)cc1			7.32		2.7	34.5	9.17	3.8	81		< 5.00	6.64	pKi (D(1A) dopamine receptor [16]): < 5.00; Max effect (D(2) dopamine receptor [9]): 49%
Oc1ccc2[nH]cc(CCCCN3CC=C(c4ccccc4)CC3)c2c1 [ROXINDOLE]	12.8	8.04		0.2					100	9.40		7.62	Decrease (Rattus norvegicus [12]): 64%
C(#Cc1ccncc1)CCN1CC=C(c2ccccc2)CC1	4.4	7.49				25.8	8.39	11.9	93	8.19	6.23	6.24	pEC50 (D(2) dopamine receptor [13]): 9.00
Oc1ccc(C#CCCN2CC=C(c3ccccc3)CC2)cc1			7.27	1.5	> 30								
C(#Cc1ccc2occc2c1)CCN1CC=C(c2ccccc2)CC1	10.6	6.36		2.5									
Nc1ccc(C#CCCN2CC=C(c3ccccc3)CC2)nc1	1.7	7.20				57.5	8.72	0.43	100	8.59	7.16	6.43	pEC50 (D(2) dopamine receptor [13]): 8.89; pKi (D(1A) dopamine receptor [14]): < 5.00
